High-throughput results (PubChem BioAssay)
Compounds with a hit are over-represented: about 5.1% of the library has one in this group of screens.
STAT3 inh = IL-6 driven STAT3 reporter inhibitors, primary screen, U3A cells, luciferase, luminescence, MLSCN library; IL-6 STAT3-luciferase reporter; host cell line lacks STAT1; inhibition, % at 5.5 µM; 190,000 tested, 0.89% active; AID 862, 2007;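 active = inhibition above the mean inhibition across all screened compounds plus 3 SD, cut at about 44% in these data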
STAT1 inh = STAT1 signaling inhibitors, primary screen, cell-based, HTS, luciferase reporter; inhibition, % at 5.5 µM; AID 920, 2007; NIH 3T3 STAT1-luciferase reporter, IFN-gamma, luminescence; 200,000 tested, 0.35% active;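 active = inhibition above a set limit, the mean inhibition across all tested compounds plus 3 SD, cut at about 34% in these data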
STAT3 activator = IL-6 driven STAT3 reporter potentiators, primary screen, U3A cells, luciferase, luminescence, MLSCN library | IL-6 STAT3-luciferase reporter; 100% = signal with IL-6 EC80 alone | activation (% of control), % at 5.6 µM | 190,000 tested, 0.91% active | AID 871, 2007;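 active = activation above the screen-wide mean of compound activation plus 3 SD, cut at about 130% in these data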
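Material: STAT1-lacking human U3A cells, STAT3 luciferase reporter | Benchmarks: IL-6-only wells as 100% reference | Probe or stimulus: IL-6 (33 ng/mL) | Timing: Compound 1 h, then IL-6 6 h at 37 °C | Detection: Luminescence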
APP 5'UTR act = activators of APP 5'UTR luciferase reporter, primary screen, SH-SY5Y cells; activation, % at 2 µM; 190,000 tested, 1% active; SH-SY5Y APP 5'UTR luciferase reporter, luminescence; zero percent = DMSO vehicle wells; AID 1276, 2008;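 active = activation above a set limit, based on mean plus 3 SD of controls, cut at about 140% in these data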
NF-kB neuron act = activators of NF-kB expression in neurons, primary screen, cell-based, HTS; human neuronal cells, NF-kB reporter expression; hits give high values; 190,000 tested, 1.6% active; fold change at 12.5 µM; in the data active = fold change above about 3.3
STAT1 activator = STAT1 signaling activators, primary screen, cell-based, HTS, luciferase reporter. 200,000 tested, 2.6% active. NIH 3T3 STAT1-luciferase reporter, IFN-gamma, luminescence; 100% = IFN-gamma alone, no compound. AID 932, 2007. activation (% of control), % at 5.5 µM;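 active = activation above the screen-wide mean activation plus 3 SD, cut at about 130% in these data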
Hits are given with their value.

Results for CCOC(=O)c1cnc(SCC(C)C)nc1N ?
STAT3 inh: inactive; STAT1 inh: inactive; STAT3 activator: inactive; APP 5'UTR act: 146; NF-kB neuron act: 4.7; STAT1 activator: 137

Results for COc1ccc2c(CC(=O)N3CCc4ccccc43)coc2c1 ?
STAT3 inh: inactive; STAT1 inh: inactive; STAT3 activator: inactive; APP 5'UTR act: 142; NF-kB neuron act: 4.9; STAT1 activator: inactive

How did CCN1CCN(CCNC(=O)C2CCCN(Cc3nc(-c4cccc(Cl)c4)oc3C)C2)CC1 (configuration not stated) do in these assays?
STAT3 inh: inactive; STAT1 inh: inactive; STAT3 activator: inactive; NF-kB neuron act: inactive; STAT1 activator: inactive

What do the screens show for `Cc1ccc(OCCSc2nc(N)cc(N)n2)cc1`?
STAT3 inh: inactive; STAT1 inh: inactive; STAT3 activator: inactive; APP 5'UTR act: inactive; NF-kB neuron act: inactive; STAT1 activator: 138

Results for Cc1nonc1C(=O)N/N=C/c1cc2c(cc1Br)OCO2 ?
STAT3 inh: inactive; STAT1 inh: inactive; STAT3 activator: 133.1; APP 5'UTR act: inactive; NF-kB neuron act: inactive; STAT1 activator: inactive

How did CSc1ccccc1-n1nnnc1SCC(=O)Nc1cc(C)ccc1C do in these assays?
STAT3 inh: inactive; STAT1 inh: inactive; STAT3 activator: inactive; APP 5'UTR act: inactive; NF-kB neuron act: inactive; STAT1 activator: inactive

What do the screens show for `Cc1ccc(C)c(NC(=O)C2CCCN2C(=O)NC2CCCCC2)c1` (configuration not stated)?
STAT3 inh: inactive; STAT1 inh: inactive; STAT3 activator: inactive; APP 5'UTR act: inactive; NF-kB neuron act: inactive; STAT1 activator: inactive

How did CCNS(=O)(=O)c1ccc(NC(=S)NCC2CCCO2)cc1 (configuration not stated) do in these assays?
STAT3 inh: inactive; STAT1 inh: inactive; STAT3 activator: inactive; APP 5'UTR act: inactive; NF-kB neuron act: inactive; STAT1 activator: inactive

How did O=[N+]([O-])c1cccn2cc(-c3ccc(Br)cc3)nc12 do in these assays?
STAT3 inh: inactive; STAT1 inh: inactive; STAT3 activator: inactive; APP 5'UTR act: inactive; STAT1 activator: 140

How did Cc1cc(C)n(CC(O)COc2ccccc2)n1 (configuration not stated) do in these assays?
STAT3 inh: inactive; STAT1 inh: inactive; STAT3 activator: inactive; APP 5'UTR act: inactive; NF-kB neuron act: inactive; STAT1 activator: inactive

How did O=C(CCCC(=O)OCC(=O)c1cccs1)Nc1ccc(F)cc1 do in these assays?
STAT3 inh: inactive; STAT1 inh: inactive; STAT3 activator: inactive; APP 5'UTR act: inactive; NF-kB neuron act: inactive; STAT1 activator: inactive

How did CC(=O)Cn1nnc2sc(-c3ccccc3)cc2c1=O do in these assays?
STAT3 inh: inactive; STAT1 inh: inactive; STAT3 activator: inactive; APP 5'UTR act: inactive; NF-kB neuron act: inactive; STAT1 activator: 146

What do the screens show for `Cc1oc(-c2ccccc2)cc1C(=O)Nc1cccc2ccccc12`?
STAT3 inh: inactive; STAT1 inh: inactive; STAT3 activator: inactive; APP 5'UTR act: inactive; NF-kB neuron act: inactive; STAT1 activator: inactive

What do the screens show for `CC(=O)C(Sc1ccc2nnc(-c3cccnc3)n2n1)C(C)=O`?
STAT3 inh: inactive; STAT1 inh: inactive; STAT3 activator: inactive; APP 5'UTR act: inactive; NF-kB neuron act: inactive; STAT1 activator: inactive

How did COc1cc(/C=C/C(=O)OCC(=O)Nc2ccc3c(c2)OCCO3)ccc1OCC#N do in these assays?
STAT3 inh: inactive; STAT1 inh: inactive; STAT3 activator: inactive; APP 5'UTR act: inactive; NF-kB neuron act: inactive; STAT1 activator: inactive

How did COc1cccc(NC2SC(=O)N(c3ccccc3)C2=O)c1 (configuration not stated) do in these assays?
STAT3 inh: inactive; STAT1 inh: inactive; STAT3 activator: inactive; APP 5'UTR act: inactive; NF-kB neuron act: 4.1; STAT1 activator: inactive

Results for Cc1ccc(-n2nnc(-c3cc4ccccc4nc3Cl)n2)cc1 ?
STAT1 inh: inactive; APP 5'UTR act: inactive; NF-kB neuron act: inactive; STAT1 activator: inactive

How did CC(=O)Nc1nc(-c2ccc3c(c2)CCO3)cs1 do in these assays?
STAT3 inh: inactive; STAT1 inh: inactive; STAT3 activator: inactive; APP 5'UTR act: inactive; NF-kB neuron act: inactive; STAT1 activator: 141

What do the screens show for `Cc1ccc(S(=O)(=O)Nc2ccccc2C(N)=O)cc1`?
STAT3 inh: inactive; STAT1 inh: inactive; STAT3 activator: 134.4; APP 5'UTR act: inactive; NF-kB neuron act: inactive; STAT1 activator: inactive

How did Cc1nc(N(C)Cc2ccccc2)c2nnn(Cc3ccccc3)c2n1 do in these assays?
STAT3 inh: inactive; STAT1 inh: inactive; STAT3 activator: inactive; APP 5'UTR act: inactive; NF-kB neuron act: inactive; STAT1 activator: inactive

What do the screens show for `CCSc1nnc2c(n1)[nH]c1c(C)cccc12`?
STAT3 inh: inactive; STAT1 inh: inactive; STAT3 activator: inactive; APP 5'UTR act: inactive; NF-kB neuron act: inactive; STAT1 activator: 139.0

Results for CCCc1nn(C)c(C(=O)Nc2ccc(C)c(C)c2)c1Cl ?
STAT3 inh: inactive; STAT1 inh: inactive; STAT3 activator: inactive; APP 5'UTR act: inactive; NF-kB neuron act: inactive; STAT1 activator: 129.9

Results for O=c1cc(-c2ccccc2[N+](=O)[O-])oc2ccccc12 ?
STAT3 inh: inactive; STAT1 inh: inactive; STAT3 activator: inactive; APP 5'UTR act: inactive; NF-kB neuron act: inactive; STAT1 activator: inactive

What do the screens show for `C/C(=N\NC(=O)c1nn(C)c(C)c1Br)c1cccc(NC(=O)c2ccc(F)cc2)c1`?
STAT3 inh: inactive; STAT1 inh: inactive; STAT3 activator: inactive; APP 5'UTR act: inactive; NF-kB neuron act: inactive; STAT1 activator: 139

How did CCOC(=O)c1[nH]c2ccc(OC)cc2c1C do in these assays?
STAT3 inh: inactive; STAT1 inh: inactive; STAT3 activator: inactive; APP 5'UTR act: inactive; NF-kB neuron act: inactive; STAT1 activator: 142.3

What do the screens show for `COc1ccc(-c2noc(Cc3ccccc3OC)n2)cc1`?
STAT3 inh: inactive; STAT1 inh: inactive; STAT3 activator: inactive; APP 5'UTR act: inactive; NF-kB neuron act: inactive; STAT1 activator: inactive

Results for CNc1nc(CC(C)=O)ns1 ?
STAT3 inh: inactive; STAT1 inh: inactive; STAT3 activator: inactive; APP 5'UTR act: inactive; NF-kB neuron act: inactive; STAT1 activator: inactive

Results for CCCC(=O)Nc1nc(C)c(-c2csc(Nc3ccccc3C)n2)s1 ?
STAT3 inh: inactive; STAT1 inh: inactive; STAT3 activator: inactive; APP 5'UTR act: inactive; NF-kB neuron act: inactive; STAT1 activator: inactive

How did CCOc1ccc(N=c2scc(-c3ccccc3)n2CCO)cc1 do in these assays?
STAT3 inh: inactive; STAT1 inh: inactive; STAT3 activator: inactive; APP 5'UTR act: inactive; NF-kB neuron act: inactive; STAT1 activator: inactive
